Data as given in ChEMBL document CHEMBL4261487, “Small structural changes of the imidazopyridine diacylglycerol acyltransferase 2 (DGAT2) inhibitors produce an improved safety profile” (Medchemcomm, 2017).
pIC50: −log10 of the molar value.

How the values were obtained:
Rattus norvegicus [1] = test: Unbound AUC in Wistar Han IGS rat at 500 mg/kg, po qd administered for 14 days; type: ADME, organism-based; conditions: in vivo, 336 h
Procedure, shortened: (§1)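 Wistar Han rats were dosed orally once daily for 14 days (exploratory, 5/sex/dose) or 1 month (toxicity, 10/sex/dose). Toxicokinetic satellite animals (3–4/sex/dose) were used, and steady-state systemic exposure is given as the mean of male and female values combined.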

Canis familiaris [2] = test: Toxicity in beagle dog assessed as decrease in body weight at 150 mg/kg, po qd administered for 10 days; type: organism-based, Canis lupus familiaris; conditions: in vivo, 240 h
Canis familiaris [3] = test: Toxicity in beagle dog assessed as increase in heart rate at 50 to 150 mg/kg, po qd administered for 1 month; type: organism-based, Canis lupus familiaris; conditions: in vivo
[4] = Toxicity in po dosed beagle dog administered as qd for 14 days; type: organism-based, Canis lupus familiaris; conditions: in vivo
Canis familiaris [5] = test: In vivo inhibition of DGAT2 in beagle dog assessed as coverage of in vitro IC50 for dog DGAT2 at 75 mg/kg, po qd administered for 14 days; type: functional, Canis lupus familiaris; set-up: scale not given: the % may be the effect or the level left
Procedure, shortened: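 Beagle dogs, once-daily oral dosing for 14 days or 1 month; systemic exposure with sexes combined; coverage is the average % above dog DGAT2 IC50 at steady state over the 24 h dosing interval.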

Canis familiaris [6] = test: Toxicity in beagle dog assessed as decrease in food consumption at 150 mg/kg, po qd administered for 10 days; type: organism-based, Canis lupus familiaris; conditions: in vivo, 240 h
Canis familiaris [7] = test: Unbound Cmax in beagle dog […] at 300 mg/kg, po qd administered for 14 days; type: ADME, organism-based, Canis lupus familiaris; conditions: in vivo, 336 h
Procedure, shortened: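 Exploratory 14-day dog toxicity study with daily oral dosing. Toxicokinetic exposure is reported as the mean with male and female systemic values combined.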

Canis familiaris [8] = test: Toxicity in telemetered beagle dog assessed as foamy white salivation at 75 mg/kg administered via oral gavage measured within 4 hrs of dosing; type: organism-based, Canis lupus familiaris; conditions: in vivo
Rattus norvegicus [9] = test: In vivo inhibition of DGAT2 in Wistar Han IGS rat assessed as coverage of in vitro IC50 for rat DGAT2 at 30 mg/kg, po qd administered for 1 month; type: functional; set-up: scale not given: the % may be the effect or the level left
Procedure, shortened: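 Wistar Han rats, once-daily oral dosing for 14 days (exploratory, 5/sex/dose) or 1 month (10/sex/dose); toxicokinetics in 3–4/sex/dose with sexes combined; coverage is the average % above rat DGAT2 IC50 at steady state over the 24 h dosing interval.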

Canis familiaris [10] = test: Unbound Cmax in beagle dog at 50 mg/kg, po qd administered for 1 month; type: ADME, organism-based, Canis lupus familiaris; conditions: in vivo
Procedure, shortened: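 Beagle dogs were given the compound orally once daily for 1 month in a toxicity study, with 2 dogs per sex per dose group. Plasma exposure was measured at steady state across the 24 h dosing interval.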

Rattus norvegicus [11] = test: Toxicity in Wistar Han IGS rat assessed as foamy macrophage accumulation in lung at 500 mg/kg, po qd administered for 14 days; type: organism-based; conditions: in vivo, 336 h
Procedure, shortened: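 Wistar Han rats, daily oral dosing for 14 days (5/sex/dose) or 1 month (10/sex/dose); microscopic findings reported as incidence by sex, plus organ weights.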

Rattus norvegicus [12] = test: Unbound Cmax in Wistar Han IGS rat at 300 mg/kg, po qd administered for 1 month; type: ADME, organism-based; conditions: in vivo; procedure, shortened: as §1
Rattus norvegicus [13] = test: Unbound AUC in Wistar Han IGS rat at 30 mg/kg, po qd administered for 1 month; type: ADME, organism-based; conditions: in vivo; procedure, shortened: as §1
Canis familiaris [14] = test: Unbound AUC in beagle dog at 75 mg/kg, po qd administered for 14 days; type: ADME, organism-based, Canis lupus familiaris; conditions: in vivo, 336 h
Procedure, shortened: (§2)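 Beagle dogs were dosed orally once daily in a 14-day exploratory study or 1-month toxicity studies. Steady-state systemic exposure over the 24 h dosing interval is reported as the mean of male and female values combined.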

Canis familiaris [15] = test: Unbound AUC in beagle dog at 2 mg/kg, po qd administered for 1 month; type: ADME, organism-based, Canis lupus familiaris; conditions: in vivo; procedure, shortened: as §2
Canis familiaris [16] = test: Toxicity in telemetered beagle dog assessed as increase in systolic blood pressure at 20 mg/kg, iv administered as single bolus dose over 2 mins; type: organism-based, Canis lupus familiaris; conditions: in vivo
Canis familiaris [17] = test: Unbound Cmax in beagle dog at 100 to 150 mg/kg, po qd administered for 1 month; type: ADME, organism-based, Canis lupus familiaris; conditions: in vivo; procedure, shortened: as §2
Canis familiaris [18] = test: Toxicity in telemetered beagle dog assessed as increase in heart rate at 10 mg/kg administered via oral gavage measured over 24 hrs; type: organism-based, Canis lupus familiaris; conditions: in vivo
Canis familiaris [19] = test: Toxicity in telemetered beagle dog assessed as increase in systolic pressure at 75 mg/kg administered via oral gavage measured over 24 hrs; type: organism-based, Canis lupus familiaris; conditions: in vivo
Canis familiaris [20] = test: Toxicity in po dosed telemetered beagle dog assessed as increase in heart rate measured over 24 hrs; type: organism-based, Canis lupus familiaris; conditions: in vivo
Canis familiaris [21] = test: Unbound Cmax in telemetered beagle dog at 50 mg/kg administered via oral gavage measured over 24 hrs; type: ADME, organism-based, Canis lupus familiaris; conditions: in vivo
Procedure, shortened: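 Telemetered Beagle dogs given oral doses, with blood pressure and heart rate monitored after dosing alongside plasma exposure.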

[22] = Ratio of Cmax in beagle dog at 3 mg/kg, po qd administered for 1 month to IC50 for in vitro inhibition of dog DGAT2; type: organism-based, Canis lupus familiaris; conditions: in vivo
Procedure, shortened: (§3)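 One-month toxicity study in Beagle dogs with N = 2/sex/dose. Plasma exposure at each dose level was referenced to the dog DGAT2 enzymatic IC50, reported as the geometric mean of at least three replicates.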

Canis familiaris [23] = test: Toxicity in telemetered beagle dog assessed as increase in systolic pressure at 5 mg/kg administered via oral gavage measured during 4 hrs of post dosing; type: organism-based, Canis lupus familiaris; conditions: in vivo
[24] = target: T1, Diacylglycerol O-acyltransferase 1 (Homo sapiens, UniProt O75907); test: Inhibition of DGAT1 (unknown origin)
T1 sequence (O75907 whole entry): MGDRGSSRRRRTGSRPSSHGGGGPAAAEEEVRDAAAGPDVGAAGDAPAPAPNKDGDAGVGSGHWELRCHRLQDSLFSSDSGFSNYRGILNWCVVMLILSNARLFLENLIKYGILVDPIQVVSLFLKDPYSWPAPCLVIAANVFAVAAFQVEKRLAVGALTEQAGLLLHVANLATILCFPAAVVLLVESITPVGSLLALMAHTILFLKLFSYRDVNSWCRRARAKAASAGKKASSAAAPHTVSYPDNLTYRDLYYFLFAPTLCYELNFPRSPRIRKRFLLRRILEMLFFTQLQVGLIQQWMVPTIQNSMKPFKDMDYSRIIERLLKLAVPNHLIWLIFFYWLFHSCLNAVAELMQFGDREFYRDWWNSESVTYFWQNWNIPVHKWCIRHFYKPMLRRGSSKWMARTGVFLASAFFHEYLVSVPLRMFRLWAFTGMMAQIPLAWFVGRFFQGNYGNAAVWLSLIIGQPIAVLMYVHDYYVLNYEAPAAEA

Canis familiaris [25] = test: Toxicity in telemetered beagle dog assessed as emesis at 5 to 50 mg/kg administered via oral gavage measured within 4 hrs of dosing; type: organism-based, Canis lupus familiaris; conditions: in vivo
[26] = Drug metabolism in human liver microsomes assessed as fraction of UGT-mediated glucuronidation preincubated for 5 mins followed by addition of NADPH regenerating system and measured after 2.5 to 60 mins; type: ADME
Procedure, shortened: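 Fractions of metabolism attributed to CYP oxidation and UGT glucuronidation were derived from human liver microsomal incubations. For the glucuronidation arm, microsomes were supplemented with the UGT cofactor UDP-glucuronic acid.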

[27] = Plasma clearance in beagle dog at 1 mg/kg, iv; type: ADME, organism-based, Canis lupus familiaris
[28] = Apparent intrinsic clearance in rat hepatocytes assessed per million cells; type: ADME, cell-based, Hepatocyte
[29] = Ratio of Cmax in beagle dog at 30 mg/kg, po qd administered for 1 month to IC50 for in vitro inhibition of dog DGAT2; type: organism-based, Canis lupus familiaris; conditions: in vivo; procedure, shortened: as §3
[30] = Fraction unbound in dog plasma; type: ADME, cell-free, Canis lupus familiaris
Canis familiaris [31] = test: Toxicity in telemetered beagle dog assessed as increase in systolic pressure at 25 mg/kg administered via oral gavage measured during 4 hrs of post dosing; type: organism-based, Canis lupus familiaris; conditions: in vivo
Canis familiaris [32] = test: Unbound AUC in beagle dog at 3 mg/kg, po qd administered for 1 month; type: ADME, organism-based, Canis lupus familiaris; conditions: in vivo; procedure, shortened: as §2

## CS(=O)(=O)O.O=C([C@@H]1CCCN(c2ccc3nc(C4(n5cc(Cl)cn5)CC4)[nH]c3n2)C1)N1CCCC1
Rattus norvegicus [1]
  fAUC: 88300 ng·h/mL
Canis familiaris [2]
  Activity: Toxic
Canis familiaris [3]
  Activity: Toxic
[4]
  MTD at 336 h: 75 mg/kg/day
Canis familiaris [5]
  Activity: 99%
Canis familiaris [6]
  Activity: Toxic
Canis familiaris [7]
  fCmax: 15.3 µM
Canis familiaris [8]
  Activity: Toxic
Rattus norvegicus [9]
  Activity: 92%
Canis familiaris [10]
  fCmax: 12.7 µM
Rattus norvegicus [11]
  Activity: Toxic
Rattus norvegicus [12]
  fCmax: 13.9 µM
Rattus norvegicus [13]
  fAUC: 4630 ng·h/mL
Canis familiaris [14]
  fAUC: 24800 ng·h/mL
Canis familiaris [15]
  fAUC: 238 ng·h/mL
Canis familiaris [16]
  Activity: Non-Toxic
Canis familiaris [17]
  fCmax: 16.3 µM
Canis familiaris [18]
  Activity: 4 to 10 bpm
Canis familiaris [19]
  Activity: 5 mmHg
Canis familiaris [20]
  Activity: Dose-dependent effect

## C[C@@H](c1nc2ccc(N3CCC[C@@H](C(=O)N4CCCC4)C3)nc2[nH]1)n1cc(Cl)cn1
Canis familiaris [21]
  fCmax: 4.7 µM
[22]
  Ratio: 11
Canis familiaris [23]
  Activity: 4 to 6 mmHg
[24]
  pIC50: < 4.30
Canis familiaris [25]
  Activity: Toxic
[26]
  Ratio: 0.39
[27]
  clearance: 4 mL/min/kg
[28]
  CLH(app): 12.7 µL/min
[29]
  Ratio: 92
[30]
  fraction unbound: 0.12
Canis familiaris [31]
  Activity: 6 mmHg
Canis familiaris [32]
  fAUC: 797 ng·h/mL
